Here are results for 34 compounds from ChEMBL document CHEMBL4765343, “Design and synthesis of novel SCM-198 analogs as cardioprotective agents: Structure-activity relationship studies and biological evaluations” (Eur J Med Chem, 2020).

Structures are written as SMILES. Active and inactive are the calls of the source. The calls are words filed in the database; no cut-off is given here.

For assay [1], the system named is H9c2. The assay can be described thus: Antioxidant activity in rat H9c2 cells assessed as protection against H2O2-induced hypoxic injury by measuring cell viability at 1 uM preincubated for 4 hrs followed by H2O2 stimulation for 1 hr by MTT assay relative to control. The class given is functional. The procedure, abridged: (§1)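 H9c2 cells at 1 × 10^5 cells/mL, 100 μL per well in triplicate, left 18 h. Compound diluted in DMSO; DMSO alone as negative control. 4 h pretreatment, then 400 nM H2O2 for 1 h. Medium removed and MTT added for 2-4 h, formazan dissolved in DMSO, absorbance at 570 nm. Medium-only wells gave the blank.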
(Formazan colour is commonly taken as a measure of viable cells.)

Assay [2] relates to H9c2. Nature of the assay: Antioxidant activity in rat H9c2 cells assessed as protection against H2O2-induced hypoxic injury by measuring cell viability at 10 uM preincubated for 4 hrs followed by H2O2 stimulation for 1 hr by MTT assay relative to control. It is filed as functional. The procedure, abridged:
as §1

Assay [3] deals with H9c2. Nature of the assay: Cytoprotective activity against H2O2-induced injury in rat H9c2 cells assessed as reduction in LDH release at 10 uM preincubated for 4 hrs followed by H2O2 stimulation for 1 hr by LDH assay. The class given is functional, cell-based. The following applies: time 5.0 hrs. The procedure, abridged: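 Cells at 5 × 10^4 per well in triplicate, 18 h, then 4 h compound and 1 h H2O2. Model wells had H2O2 without compound; controls had DMSO. 50 μL medium mixed with 2X LDH assay buffer, kept in the dark at 22-25 °C for 10-30 min, read at 490-520 nm. Activity blank-subtracted, normalised to BCA protein of the lysed cells, and expressed relative to model wells.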

Assay [4] concerns H9c2. The assay can be described thus: Antioxidant activity in rat H9c2 cells assessed as protection against H2O2-induced hypoxic injury by measuring cell viability preincubated for 4 hrs followed by H2O2 stimulation for 1 hr by MTT assay relative to control. It is filed as functional. The following applies: time 5 hrs, read-out: ED50 (the source's name). In outline:
(§2)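 ED50 taken from log dose against % viability. Viability also reported at the EC50 concentration. Means ± SEM from three independent experiments.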

Assay [5] deals with H9c2. The assay can be described thus: Antioxidant activity in rat H9c2 cells assessed as protection against H2O2-induced hypoxic injury by measuring cell viability at ED50 concentration preincubated for 4 hrs followed by H2O2 stimulation for 1 hr by MTT assay relative to control. It is filed as functional. The conditions noted are these: time 5 hrs. In outline: as §2
Assay [6] deals with H9c2. The assay can be described thus: Antiapoptotic activity in rat H9c2 cells assessed as restoration of H2O2-induced bcl-2 downregulation at 10 uM preincubated for 4 hrs followed by H2O2 stimulation for 1 hr by Western blotting analysis. It is filed as functional, cell-based. The following applies: time 5.0 hrs. The procedure, abridged:
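Serum-starved (12 h) H9c2 cells were pretreated 4 h, then exposed to 500 nM H2O2 in DMEM for 1 h. Lysis on ice with protease/phosphatase inhibitors, then 13,000 g at 4 °C for 15 min. 20 μg protein run on 8-12% SDS-PAGE and blotted to PVDF. Probed overnight at 4 °C for caspase-3, pro-caspase-3, Bcl-2 and GAPDH, with chemiluminescent detection.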

Take `COc1cc(C(=O)OCCCNC(=N)N)cc(OC)c1O`: the Activity in assay [1] is 50.1%; in assay [2], 55.2%.

As to `COc1cc(/C=C/C(=O)OCCCCNC(=N)N)cc(OC)c1OC`, the Activity in assay [1] was determined as 55.4%; in assay [2], 61.4%.

In the case of `N=C(N)NCCCCOC(=O)c1ccncc1`, the Activity is 54% in assay [1] and 53.2% in assay [2].

For `N=C(N)NCCCCOC(=O)c1c(F)cc(F)cc1F`, the Activity in assay [1] is given as 69.6%; in assay [2], 60.7%.

In the case of `COc1ccc(C(=O)OCCCCNC(=N)N)c(OC)c1OC`, the figures for the Activity in assay [1] and in assay [2] were 49.2% and 57.8%, respectively.

On to `COc1cc(C(=O)OCCCCNC(=N)N)cc(OC)c1OC`, for which the Activity in assay [1] is 54.1%; in assay [2] it was 53.3%.

On to `CC(=O)Oc1ccccc1C(=O)OCCCCNC(=N)N`, for which the figures for the Activity in assay [1] and in assay [2] were 57.8% and 58.3%, respectively.

As to `N=C(N)NCCCCO`, the Activity in assay [1] is reported as 46.8%; in assay [2], 51.4%.

As for `COc1cc(C(=O)OCCCCNC(=N)N)cc(OC)c1OC(C)=O`, the Activity in assay [1] was determined as 52.3%; in assay [2], 55.2%.

Consider `N=C(N)NCCCCOC(=O)c1ccc2[nH]ccc2c1`, for which the results for the Activity in assay [1] and in assay [2] were 51.8% and 58.9%, respectively.

As for `COc1cc(C(=O)OC(C)CNC(=N)N)cc(OC)c1O` (stereo unspecified), the Activity in assay [1] worked out at 52.2%; in assay [2] it was 54.2%.

In the case of `COc1cc(OC)c(C(=O)OCCCCNC(=N)N)c(OC)c1`, the Activity in assay [1] was 55.2%; in assay [2], 53.4%.

For `N=C(N)NCCCCOC(=O)c1ccco1`, the figures for the Activity in assay [1] and in assay [2] were 51.1% and 53.2%, respectively.

As to `COc1cc(C(=O)OCC2CCN(C(=N)N)CC2)cc(OC)c1OC(C)=O`, the values for the Activity in assay [1] and in assay [2] were 42.7% and 47%, respectively.

For the compound `Cc1cccc(C(=O)OCCCCNC(=N)N)c1`, the Activity in assay [1] amounted to 64.4%; in assay [2], 65.8%; in assay [5] it was 57.4%. Further, the outcome in assay [3] was inactive. Further, in assay [4], the EC50 worked out at 156 nM.

As to `COc1cc(C(=O)OCCNC(=N)N)cc(OC)c1O`, the Activity in assay [1] came to 53.6%; in assay [2] it was 61.9%.

As for `CCN(CC)CCOC(=O)c1cc(OC)c(O)c(OC)c1`, the results for the Activity in assay [1], in assay [2] and in assay [5] were 61.1%, 66.8% and 51.7%, respectively. In assay [4], the EC50 stood at 207 nM.

`N=C(N)NCCCCOC(=O)C12CC3CC(CC(C3)C1)C2`: the figures for the Activity in assay [1] and in assay [2] were 58.2% and 56.8%, respectively.

Regarding `CC(=O)Oc1ccc(C(=O)OCCCCNC(=N)N)cc1`, the values for the Activity in assay [1] and in assay [2] were 57.8% and 52.7%, respectively.

Consider `COc1cc(C(=O)OCCOCCNC(=N)N)cc(OC)c1O`, for which the results for the Activity in assay [1], in assay [2] and in assay [5] were 63.4%, 69.8% and 58.8%, respectively. Moreover, in assay [6], the result was inactive. The EC50 in assay [4] was determined as 151 nM.

For the compound `N=C(N)NCCCCOC(=O)c1ccc([N+](=O)[O-])cc1`, the Activity in assay [1] came to 67.7%; in assay [2] it was 59.6%.

On to `COc1ccc(C(=O)OCCCCNC(=N)N)cc1`, for which the Activity worked out at 61.2% in assay [1] and 58.6% in assay [2].

Regarding `COc1cc(C(=O)OCCCN(C)C)cc(OC)c1O`, the Activity in assay [1] is given as 55.2%; in assay [2] it was 61.7%.

As to `COc1cc(C(=O)OCCN(C)C)cc(OC)c1O`, the Activity in assay [1] came out at 47.8%; in assay [2], 48.5%.

With `COc1cc(C(=O)OCCCCNC(=N)N)ccc1OC(C)=O`, the Activity in assay [1] was 63.4%; in assay [2], 56.4%.

Turning to `CC(=O)Oc1cccc(C(=O)OCCCCNC(=N)N)c1`, the values for the Activity in assay [1] and in assay [2] were 59.7% and 62.8%, respectively.

Turning to `COc1cc(C(=O)OCC2CCN(C(=N)N)CC2)cc(OC)c1O`, the Activity in assay [1] turned out to be 56.2%; in assay [2] it was 61%.

With `COc1ccc(OC)c(C(=O)OCCCCNC(=N)N)c1`, the Activity in assay [1] came to 53.3%; in assay [2], 57.7%.

On to `COc1cc(C(=O)OCCCCN)cc(OC)c1O`, for which the Activity is 56.3% in assay [1] and 56.2% in assay [2].

For the compound `N=C(N)NCCCCOC(=O)C1CCCCC1`, the results for the Activity in assay [1] and in assay [2] were 52.4% and 58.8%, respectively.

Take `N=C(N)NCCCCOC(=O)c1ccc(C(F)(F)F)cc1`: the Activity in assay [1] is on record as 54.2%; in assay [2], 51.7%.

Take `COc1cc(C(=O)OCCN2CCOCC2)cc(OC)c1O`: the Activity in assay [1] came out at 52.3%; in assay [2] it was 50.5%.

In the case of `COc1cc(C(=O)OCCCCCCNC(=N)N)cc(OC)c1O`, the Activity came to 53.4% in assay [1] and 58.9% in assay [2].

For the compound `COc1cc(C(=O)OCCCCCNC(=N)N)cc(OC)c1O`, the Activity in assay [1] turned out to be 58.9%; in assay [2], 50.1%.
